For one series, the system named is KB. Kind of series: Cytotoxicity against human KB cells after 72 hrs by MTS assay. It counts as cell-based. The essentials:
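KB cells were grown in D-MEM with 10% fetal calf serum, penicillin, streptomycin and fungizone, under 5% CO2. They were seeded at 650 cells/well and dosed 24 h later with compounds in DMSO, from 0.5 nM upward; controls got DMSO (1% final). MTS was added for 3 h at 37 °C and absorbance read at 490 nm as % of control. IC50 came from separate duplicate experiments.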
In general terms: Tetrazolium assays rely on reduction of a dye to a coloured formazan, in cell work by metabolically active cells.

The nature of series [1]: Binding affinity to synthetic hematin by spectrophotometry. The essentials: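 Monomeric hematin solution: hematin in 0.1 M NaOH with DMSO and 0.02 M sodium phosphate buffer (pH 6.0), made up with water. Drug and hematin were mixed at 10 molar ratios. Complex stoichiometry and dissociation constant Kd were determined by spectrophotometric methods.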
The nature of series [2]: Selectivity index, ratio of IC50 for human KB cells to IC50 for chloroquine-resistant Plasmodium falciparum W2. It counts as toxicity, cell-based. The conditions noted are these: read-out: Ratio IC50. The essentials:
(§1)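 SI is the ratio of the KB-cell IC50 to the parasite [3H]hypoxanthine IC50 for the given strain. KB cells were grown in D-MEM with 10% FCS and antibiotics under 5% CO2 and plated at 650 cells/well. After 24 h they were treated with compounds in DMSO (0.5 nM to 10 µM; 1% DMSO final) for 72 h. MTS was then added for 3 h at 37 °C and A490 was read against controls. IC50 runs were done in separate duplicate.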

The nature of series [3]: Selectivity index, ratio of IC50 for human KB cells to IC50 for chloroquine-resistant Plasmodium falciparum FCR3/Gambia. In kind it is toxicity, cell-based. The following applies: read-out: Ratio IC50. The essentials: as §1
Series [4] in a line: Selectivity index, ratio of IC50 for human KB cells to IC50 for chloroquine-resistant Plasmodium falciparum Bre1. It counts as toxicity, cell-based. The conditions noted are these: read-out: Ratio IC50. The gist of the method:
as §1

Series [5] in a line: Selectivity index, ratio of IC50 for human KB cells to IC50 for chloroquine-sensitive Plasmodium falciparum 3D7. It counts as toxicity, cell-based. The conditions noted are these: read-out: Ratio IC50. The gist of the method: as §1
Series [6] in a line: Dissociation constant, pKa by spectrophotometry. In kind it is physicochemical.
The nature of series [7]: Inhibition of beta-hematin formation after 18 hrs. In kind it is functional. The gist of the method:
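Modified BHIA: 8 mM hemin in DMSO (0.4 µmol per tube) was mixed with compounds in DMSO or DMSO/MeOH (1:1) at 0–10 molar equivalents to hemin, in triplicate. Acetate buffer held pH 5, and water-only controls were run. Hematin was quantified after serial dilution in 0.1 M NaOH, by absorbance at 405 nm. IC50 was taken as the concentration inhibiting crystallization by 50%.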

Series [8] concerns Plasmodium falciparum. The series can be described thus: Antiplasmodial activity against chloroquine-resistant Plasmodium falciparum FCR3/Gambia assessed as inhibition of [3H]hypoxanthine incorporation. The conditions noted are these: FCR-3/Gambia. It counts as functional, organism-based.
In series [9] the test system is Plasmodium falciparum. Kind of series: Antiplasmodial activity against chloroquine-resistant Plasmodium falciparum W2 assessed as inhibition of [3H]hypoxanthine incorporation. It counts as functional, organism-based.
For series [10], the system named is Plasmodium falciparum. Kind of series: Antiplasmodial activity against chloroquine-resistant Plasmodium falciparum Bre1 assessed as inhibition of [3H]hypoxanthine incorporation. It counts as functional, organism-based.
Series [11] has as its system Plasmodium falciparum. The series can be described thus: Antiplasmodial activity against chloroquine-sensitive Plasmodium falciparum 3D7 assessed as inhibition of [3H]hypoxanthine incorporation. It counts as functional, organism-based.

Data on nine compounds can be found in ChEMBL document CHEMBL1153081, “Antimalarial acridines: synthesis, in vitro activity against P. falciparum and interaction with hematin” (Bioorg Med Chem, 2009).

Molecules are shown by their SMILES.

What is called IC50 is the midpoint of a concentration-inhibition curve. As usually defined, the Kd is the equilibrium constant for the complex coming apart. A word on the pKa: it is the pH at which an ionisable group is half protonated.

`COc1ccc2nc3cc(Cl)ccc3c(NCCCCCCN)c2c1`: the IC50 worked out at 0.7 µM in the series with KB and 400 µM in [7]. In series [1], this compound came in with a Kd of 4.4 µM. The selectivity ratio is 3.9 in series [2], 3.5 in series [3], 4.1 in [4] and 5.4 in series [5]. In addition, the pKa in [6] was 9.2.

`COc1ccc2nc3cc(Cl)ccc3c(NCCCCN)c2c1`: the IC50 with KB stood at 0.6 µM; in the series on Plasmodium falciparum [8], 0.25 µM; in the series with Plasmodium falciparum [9], 0.25 µM; with Plasmodium falciparum [10], 0.3 µM; in the series with Plasmodium falciparum [11] it was 0.067 µM; in series [7] it was 1000 µM. In series [1], this compound had a Kd of 8.1 µM. Further, the selectivity ratio came out at 2.4 in series [2], 2.4 in series [3], 2 in series [4] and 8.9 in series [5]. Also, the pKa in series [6] was 9.1.

With `CCCCCCCNc1c2ccc(Cl)cc2nc2ccc(OC)cc12`, the IC50 turned out to be 0.85 µM in the series on KB; 14.6 µM with Plasmodium falciparum [8]; 27.2 µM in the series with Plasmodium falciparum [9]; 16.3 µM in the series on Plasmodium falciparum [10]; 18.1 µM in the series with Plasmodium falciparum [11]; 1500 µM in [7]. In [1], this compound gave a Kd of 5.4 µM. Moreover, the selectivity ratio amounted to 0.02 in [2], 0.06 in series [3], 0.05 in series [4] and 0.04 in [5]. The same compound yielded a pKa in series [6] of 7.5.

As to `NCCC(=O)NCCC(=O)Nc1c2ccccc2nc2ccccc12`, the IC50 with KB amounted to 60.1 µM; with Plasmodium falciparum [8], 17.8 µM; in the series with Plasmodium falciparum [9] it was 20.9 µM; in the series on Plasmodium falciparum [10] it was 21.6 µM; in the series with Plasmodium falciparum [11] it was 40.9 µM; in series [7], 1800 µM. The compound further showed a Kd in series [1] of 4 µM. In addition, the selectivity ratio in [2] worked out at 2.9; in series [3] it was 3.4; in [4] it was 2.8; in series [5] it was 1.5. This compound registered a pKa in [6] of 4.53.

On to `NCCCCCCNc1c2ccccc2nc2ccccc12`, for which the IC50 in the series with KB came to 0.79 µM; with Plasmodium falciparum [8], 0.36 µM; in the series with Plasmodium falciparum [9] it was 0.6 µM; with Plasmodium falciparum [10] it was 0.43 µM; in the series with Plasmodium falciparum [11] it was 1.13 µM; in series [7], 300 µM. Besides, the Kd in series [1] worked out at 4.6 µM. The selectivity ratio in [2] came out at 1.3; in [3] it was 2.2; in series [4], 1.8; in series [5] it was 0.7. The compound also returned a pKa in series [6] of 9.86.

For the compound `COc1ccc2nc3cc(Cl)ccc3c(NCCN)c2c1`, the IC50 was found to be 2.07 µM in the series with KB; 0.33 µM in the series with Plasmodium falciparum [8]; 0.25 µM with Plasmodium falciparum [9]; 0.28 µM in the series on Plasmodium falciparum [10]; 0.042 µM in the series with Plasmodium falciparum [11]; 4600 µM in series [7]. Also, in [1], binding was put at a Kd of 4.2 µM. In addition, the selectivity ratio in series [2] worked out at 8; in series [3], 6; in series [4] it was 7; in series [5] it was 50. In series [6], the pKa is 7.94.

On to `NCCCCCCCC(=O)Nc1c2ccccc2nc2ccccc12`, for which the IC50 in the series with KB turned out to be 52.9 µM; with Plasmodium falciparum [8] it was 28.6 µM; in the series on Plasmodium falciparum [9], 50 µM; in the series on Plasmodium falciparum [10], 26.7 µM; in the series on Plasmodium falciparum [11] it was 41.9 µM; in series [7], 1100 µM. In addition, the selectivity ratio was 1.1 in [2], 1.8 in series [3], 2 in series [4] and 1.3 in [5]. For the same compound, in series [6], the pKa turned out to be 4.59.

In the case of `COc1ccc2nc3cc(Cl)ccc3c(NCCCCCCNc3c4ccc(Cl)cc4nc4ccc(OC)cc34)c2c1`, the IC50 in the series on KB was 0.05 µM; with Plasmodium falciparum [8], 1.01 µM; in the series on Plasmodium falciparum [9], 4.55 µM; in the series on Plasmodium falciparum [10] it was 1.11 µM; in the series on Plasmodium falciparum [11], 3.39 µM; in series [7] it was 1300 µM. Also, the affinity in [1], expressed as Kd, was 20 µM. Besides, the selectivity ratio worked out at 0.01 in [2], 0.05 in series [3] and 0.045 in series [4]. This compound also registered a pKa in series [6] of 8.23.

In the case of `CCN(CC)CCCC(C)Nc1ccnc2cc(Cl)ccc12` (stereo not drawn) [CHLOROQUINE], the IC50 in the series on KB amounted to 22.5 µM; in series [7], 900 µM. This compound gave a Kd in series [1] of 5.4 µM.
